Results of several laboratories.
Lines come from different studies, so protocols differ.
Target: Serine/threonine-protein kinase Chk1 (CHEK1, Homo sapiens, UniProt O14757)
Residues used in one study (O14757 1-476): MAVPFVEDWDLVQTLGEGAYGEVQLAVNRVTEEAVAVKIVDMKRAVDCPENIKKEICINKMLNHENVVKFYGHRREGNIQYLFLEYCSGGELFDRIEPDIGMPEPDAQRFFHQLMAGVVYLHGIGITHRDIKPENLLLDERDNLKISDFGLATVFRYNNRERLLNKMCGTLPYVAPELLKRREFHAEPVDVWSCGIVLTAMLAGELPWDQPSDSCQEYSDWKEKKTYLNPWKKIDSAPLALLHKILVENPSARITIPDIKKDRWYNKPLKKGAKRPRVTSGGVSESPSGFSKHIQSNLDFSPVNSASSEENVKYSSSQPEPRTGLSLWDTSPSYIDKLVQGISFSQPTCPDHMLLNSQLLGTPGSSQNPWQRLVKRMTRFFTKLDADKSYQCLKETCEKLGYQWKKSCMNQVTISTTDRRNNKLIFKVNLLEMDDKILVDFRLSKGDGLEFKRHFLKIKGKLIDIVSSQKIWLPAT

CC(C)(C)c1nc2c(s1)c1nc(N)ncc1c1ccc(NS(=O)(=O)c3c(F)cccc3F)c(F)c12  remaining activity (enzyme activity, inhibitor, radiometric; 1 µM): 94%
CCN(CC)CCNC(=O)c1c(C)[nH]c(/C=C2\C(=O)Nc3ccc(F)cc32)c1C  remaining signal (cell-free assay; 0.5 µM): 29.2%
COc1cc(Nc2cnc(C#N)c(O[C@H](C)CN(C)C)n2)ncc1-c1cnn(C)c1  remaining activity (enzyme activity, inhibitor, radiometric; 10 µM): 6%
CO[C@@H](C)c1c(Nc2ccc([C@@H](N(C)C(=O)C3CCS(=O)(=O)CC3)C(F)(F)F)cc2)cnc2cc(Cl)nn12  remaining binding (cell-free assay, competition with immobilised ligand; 1 µM): 95%
C[S+]([O-])c1ccc(-c2nc(-c3ccncc3)c(-c3ccc(F)cc3)[nH]2)cc1 (stereo not drawn)  remaining signal (cell-free assay; 0.5 µM): 97.3%
Cc1sc(C(=O)NC2COC2)cc1-n1cc(NC(=O)Nc2c(F)cccc2Cl)cn1  remaining activity (enzyme activity, inhibitor; 10 µM): 118%
O=C(NS(=O)(=O)c1ccc(NCC2CCOCC2)c([N+](=O)[O-])c1)c1ccc(N2CCN(Cc3ccc(C(F)(F)F)cc3-c3ccc(Cl)cc3)CC2)cc1Oc1cnc2[nH]ccc2c1  remaining binding (cell-free assay, competition with immobilised ligand; 1 µM): 100%
O=C1Nc2ccc(Cl)cc2C1=Cc1cc(Cl)c(O)c(Cl)c1  remaining signal (cell-free assay; 0.5 µM): 86.4%
Nc1nc(NC2CCCCC2)sc1C(=O)c1ccccc1  remaining activity (enzyme activity, inhibitor; 10 µM): 96%
Cc1cc(NC(=O)c2cccc3cc(-c4cccc5[nH]nc(N)c45)ccc23)ccc1F  activity vs control (enzyme activity, inhibitor; 0.1 µM): 96%
C#Cc1cccc(Nc2ncnc3cc(OCCOC)c(OCCOC)cc23)c1  remaining signal (cell-free assay; 0.5 µM): 95.1%
Cc1ccc(NC(=O)c2ccc(C)c(C(F)(F)F)c2)cc1C#Cc1nn(C2CCC(O)CC2)c2ncnc(N)c12 (stereo not drawn)  remaining signal (cell-free assay; 10 µM): 114%
Nc1cnc(N2CCc3cc(S(=O)(=O)Nc4c(F)cc(Cl)cc4F)cc(N4CCCC4=O)c32)nc1  remaining binding (cell-free assay, competition with immobilised ligand; 1 µM): 95%
CC(C)(C)C(=O)c1sc(NC2CCCCC2)nc1N  remaining activity (enzyme activity, inhibitor; 10 µM): 80%
Cc1ccc(C(=O)Nc2ccc(CN3CCN(C)CC3)c(C(F)(F)F)c2)cc1C#Cc1cnc2cccnn12  remaining activity (enzyme activity, inhibitor; 23.5 nM): 96%
Oc1cccc(-c2nc(N3CCOCC3)c3oc4ncccc4c3n2)c1  remaining activity (enzyme activity, inhibitor; 10 µM): 115%
CNC(=O)Nc1ccc2c(c1)[C@@]1(CC2)OC(=O)N(CC(=O)N(Cc2ccc(F)cc2)[C@@H](C)C(F)(F)F)C1=O  remaining binding (cell-free assay, competition with immobilised ligand; 1 µM): 100%
N#CCCc1ccc2c(c1)-c1[nH]c3ccc([N+](=O)[O-])cc3c1CC(=O)N2  remaining signal (cell-free assay; 0.5 µM): 45.1%
COCCOc1nc(-c2ccc(Cl)nc2)nc2c1CN(C(=O)c1ncn3ccccc13)CC2  remaining binding (cell-free assay, competition with immobilised ligand; 0.1 µM): 100%
CC(C)(O)[C@H]1CC[C@H](Nc2ccc3ncc(-c4cccc(C(F)(F)F)c4)n3n2)CC1  remaining activity (enzyme activity, inhibitor; 1 µM): 94.2%
N#CC1(c2ccccn2)CCN(Cc2cc(C(=O)N3CCCC3)c(=O)n3ccccc23)CC1  remaining binding (cell-free assay, competition with immobilised ligand; 1 µM): 90%
Cn1c(=O)n(-c2ccc(C(C)(C)C#N)cc2)c2c3cc(-c4cnc5ccccc5c4)ccc3ncc21  remaining activity (enzyme activity, inhibitor; 10 µM): 146%
CN(C)CC#Cc1ccc(OCCCc2sc(N3CCc4cccc(C(=O)Nc5nc6ccccc6s5)c4C3)nc2C(=O)O)c(F)c1  remaining binding (cell-free assay, competition with immobilised ligand; 1 µM): 89%
COc1cc(Cl)c(C(=O)N[C@@H](CN[C@H]2CC[C@@H](N)CC2)Cc2ccc(C#N)cc2)cc1-c1ccc(CN[C@H](C)c2ccc(C)cc2)o1  remaining activity (enzyme activity, inhibitor; 1 µM): 100%
